According to article PMC8158791 (ACS Omega, 2021):

Experiments:
[1] = test system: chloroquine-resistant strain K1 of Plasmodium falciparum; test: In vitro antimalarial assay; type: cell-based; settings: for IC50: Plasmodium falciparum, K1, 72 h, read-out: IC50 PfK1; for selectivity index (SI) PfK1: ratio CC50 (VERO)/IC50 (PfK1)
[2] = test system: chloroquine-sensitive strain 3D7 of Plasmodium falciparum; test: In vitro antimalarial assay; type: cell-based; settings: for IC50: Plasmodium falciparum, 3D7, 72 h, read-out: IC50 Pf3D7; for selectivity index (SI) Pf3D7: ratio CC50 (VERO)/IC50 (Pf3D7); for activity in CQ-sensitive strain (in words): 3D7
[3] = test system: Plasmodium yoelii nigeriensis (a multidrug-resistant) parasite; test: In vivo antimalarial assay in Swiss mice; settings: for cure on day 28: cured/treated; for survival on day 28: survivors/treated
Method in brief: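 Multidrug-resistant P. yoelii nigeriensis infection in albino Swiss mice, five per group. Test compound given orally at 100 mg/kg daily × 4 days. Reference: α/β-arteether 7.5 mg/kg × 3 days. Untreated infected controls were included. Parasitaemia was assessed by Giemsa-stained smears, with % suppression on day 4 post infection. Survival and cure were followed to day 28, and MST was recorded.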

[4] = Cytotoxicity assay against Vero cell line; type: cell-based, monkey; settings: monkey, Vero cells (monkey kidney cell line)
VERO cell line = test: Cytotoxicity assay against Vero cell line; type: cell-based, monkey; settings: read-out: cytotoxicity CC50 in VERO cell line; VERO cells, 72 h, resazurin
[5] = 100 mg/kg × 4 days, oral, P. yoelii-MDR
[6] = 7.5 mg/kg × 3 days, reference drug

Structure (SMILES)	IC50 [1] [nM]	selectivity index (SI) PfK1 [1]	IC50 [2] [nM]	selectivity index (SI) Pf3D7 [2]	also measured
CN(c1ccnc2cc(Cl)ccc12)[C@@H](Cc1ccccc1)CN1CCOCC1 [10a, (S)-7-Chloro-N-methyl-N-(1-morpholino-3-phenylpropan-2-yl)quinolin-4-amine]	1380 ± 70	24	1200 ± 780	28	
CN(c1ccnc2cc(C(F)(F)F)ccc12)[C@@H](Cc1ccccc1)CN1CCCC1 [10g, (S)-N-Methyl-N-(1-phenyl-3-(pyrrolidin-1-yl)propan-2-yl)-7-(trifluoromethyl)quinolin-4-amine]	1770	22	680 ± 160	58	MST ([3]; 100 mg/kg × 4 days, oral): 7.2 days; % suppression on day 4 post infection [3, 5]: 62.30%; cure on day 28 ([3]; 100 mg/kg × 4 days, oral): 0/5 cured; survival on day 28 ([3]; 100 mg/kg × 4 days, oral): 0/5
CC(C)C[C@@H](CN1CCCCC1)N(C)c1ccnc2cc(Cl)ccc12 [9c, (S)-7-Chloro-N-methyl-N-(4-methyl-1-(piperidin-1-yl)pentan-2-yl)quinolin-4-amine]	420 ± 230	166	150 ± 140	463	
COc1cc([C@@H]2c3cc4c(cc3[C@H](O)[C@H]3COC(=O)[C@H]23)OCO4)cc(OC)c1OC [Podophyllotoxin, reference compound]					CC50 at 72 h [4]: 4000 nM
CCN(CC)C[C@H](Cc1ccccc1)N(C)c1ccnc2cc(C(F)(F)F)ccc12 [10h, (S)-N^1,N^1-Diethyl-N^2-methyl-3-phenyl-N^2-(7-(trifluoromethyl)quinolin-4-yl)propane-1,2-diamine]			1750 ± 160		activity in CQ-sensitive strain (in words) [2]: inactive
CN(c1ccnc2cc(Cl)ccc12)[C@@H](Cc1ccccc1)CN1CCCCC1 [10b, (S)-7-Chloro-N-methyl-N-(1-phenyl-3-(piperidin-1-yl)propan-2-yl)quinolin-4-amine]	490 ± 150	142	280 ± 130		
CN(c1ccnc2cc(Cl)ccc12)[C@@H](Cc1ccccc1)CN1CCCC1 [10c, (S)-7-Chloro-N-methyl-N-(1-phenyl-3-(pyrrolidin-1-yl)propan-2-yl)quinolin-4-amine]	100	577	60 ± 160	963	MST ([3]; 100 mg/kg × 4 days, oral): 9 days; % suppression on day 4 post infection [3, 5]: 93.99%; cure on day 28 ([3]; 100 mg/kg × 4 days, oral): 0/5 cured; survival on day 28 ([3]; 100 mg/kg × 4 days, oral): 0/5
CCO[C@H]1O[C@@H]2O[C@@]3(C)CC[C@H]4[C@H](C)CC[C@@H]([C@H]1C)[C@@]24OO3 [α/β-arteether, reference compound]					% suppression on day 4 post infection [3, 6]: 100%; MST [3, 6]: >28 days; cure on day 28 [3, 6]: 5/5 cured; survival on day 28 [3, 6]: 5/5
CCN(CC)C[C@H](CC(C)C)N(C)c1ccnc2cc(Cl)ccc12 [9e, (S)-N^2-(7-Chloroquinolin-4-yl)-N^1,N^1-diethyl-N^2,4-dimethylpentane-1,2-diamine]	540 ± 30	112	230 ± 100	262	
CC(C)C[C@@H](CN1CCOCC1)N(C)c1ccnc2cc(C(F)(F)F)ccc12 [9f, (S)-N-Methyl-N-(4-methyl-1-morpholinopentan-2-yl)-7-(trifluoromethyl)quinolin-4-amine]	2250 ± 770	30	2720 ± 1440	25	
CCN(CC)C[C@H](Cc1ccccc1)N(C)c1ccnc2cc(Cl)ccc12 [10d, (S)-N^2-(7-Chloroquinolin-4-yl)-N^1,N^1-diethyl-N^2-methyl-3-phenylpropane-1,2-diamine]	330 ± 60	240	210 ± 110	376	
CC(C)C[C@@H](CN1CCCC1)N(C)c1ccnc2cc(Cl)ccc12 [9d, (S)-7-Chloro-N-methyl-N-(4-methyl-1-(pyrrolidin-1-yl)pentan-2-yl)quinolin-4-amine]	180 ± 150	261	80	588	MST ([3]; 100 mg/kg × 4 days, oral): 9.4 days; % suppression on day 4 post infection [3, 5]: 99.99%; cure on day 28 ([3]; 100 mg/kg × 4 days, oral): 0/5 cured; survival on day 28 ([3]; 100 mg/kg × 4 days, oral): 0/5
CN(CCCN1CCCCC1)c1ccnc2cc(Cl)ccc12 [11a, 7-Chloro-N-methyl-N-(3-(piperidin-1-yl)propyl)quinolin-4-amine]	60 ± 40	1782	40		CC50 (VERO cell line): 107000 nM
CN(CCCN1CCCC1)c1ccnc2cc(Cl)ccc12 [11b, 7-Chloro-N-methyl-N-(3-(pyrrolidin-1-yl)propyl)quinolin-4-amine]	110 ± 70	729	190	422	CC50 (VERO cell line): 80200 nM; MST ([3]; 100 mg/kg × 4 days, oral): 8.8 days; % suppression on day 4 post infection [3, 5]: 99.8%; cure on day 28 ([3]; 100 mg/kg × 4 days, oral): 0/5 cured; survival on day 28 ([3]; 100 mg/kg × 4 days, oral): 0/5
CN(c1ccnc2cc(C(F)(F)F)ccc12)[C@@H](Cc1ccccc1)CN1CCOCC1 [10e, (S)-N-Methyl-N-(1-morpholino-3-phenylpropan-2-yl)-7-(trifluoromethyl)quinolin-4-amine]			3890 ± 500		activity in CQ-sensitive strain (in words) [2]: inactive
CN(CCCN1CCCC1)c1ccnc2cc(C(F)(F)F)ccc12 [11d, N-Methyl-N-(3-(pyrrolidin-1-yl)propyl)-7-(trifluoromethyl)quinolin-4-amine]	310 ± 150	252	90 ± 20		CC50 (VERO cell line): 78200 nM; MST ([3]; 100 mg/kg × 4 days, oral): 8.8 days; % suppression on day 4 post infection [3, 5]: 99.85%; cure on day 28 ([3]; 100 mg/kg × 4 days, oral): 0/5 cured; survival on day 28 ([3]; 100 mg/kg × 4 days, oral): 0/5
CN(c1ccnc2cc(C(F)(F)F)ccc12)[C@@H](Cc1ccccc1)CN1CCCCC1 [10f, (S)-N-Methyl-N-(1-phenyl-3-(piperidin-1-yl)propan-2-yl)-7-(trifluoromethyl)quinolin-4-amine]			1370 ± 520		activity in CQ-sensitive strain (in words) [2]: inactive
CC(C)CC(CN1CCOCC1)N(C)c1ccnc2cc(Cl)ccc12 (centres unmarked) [9b, 7-Chloro-N-methyl-N-(4-methyl-1-morpholinopentan-2-yl)quinolin-4-amine]	1190 ± 530	43	1160 ± 260	44	CC50 (VERO cell line): 50800 nM
CCN(CC)CCCC(C)Nc1ccnc2cc(Cl)ccc12 (centres unmarked) [chloroquine, reference compound]	795 ± 150				
CCN(CC)C[C@H](CC(C)C)N(C)c1ccnc2cc(C(F)(F)F)ccc12 [9i, (S)-N^1,N^1-diethyl-N^2,4-dimethyl-N^2-(7-(trifluoromethyl)quinolin-4-yl)pentane-1,2-diamine]	2500 ± 1030	21	3800 ± 1050	14	
CN(CCCN1CCOCC1)c1ccnc2cc(C(F)(F)F)ccc12 [11c, N-Methyl-N-(3-morpholinopropyl)-7-(trifluoromethyl)quinolin-4-amine]	820 ± 60	>243	880 ± 280	>227	
CC(C)C[C@@H](CN1CCCCC1)N(C)c1ccnc2cc(C(F)(F)F)ccc12 [9g, (S)-N-Methyl-N-(4-methyl-1-(piperidin-1-yl)pentan-2-yl)-7-(trifluoromethyl)quinolin-4-amine]	2040 ± 400	21	2000 ± 60	21	
CC(C)C[C@@H](CN1CCCC1)N(C)c1ccnc2cc(C(F)(F)F)ccc12 [9h, (S)-N-Methyl-N-(4-methyl-1-(pyrrolidin-1-yl)pentan-2-yl)-7-(trifluoromethyl)quinolin-4-amine]	1600 ± 910	33	1240	42	
